Key:
P388 [1] = test: Growth inhibition of mouse P388 cells by in vitro assay; type: functional, cell-based; conditions: read-out: I50
Outline: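 P-388 murine leukemia cells kept in suspension culture were incubated with a range of diacridine concentrations. The concentration that reduced the rate of cell growth by 50% was taken as the I50.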

P388 [2] = test: Antitumor activity against mouse P388 cells allografted in BDF/1 mouse assessed as increase in life span at optimal dose consecutively administered on day 1 to day 9 post challenge relative to control; type: functional
Outline: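 P-388 tumour passaged as ascites in DBA/2 mice; 1×10^6 ascites cells given ip to BDF/1 mice on day 0. Drug given daily for 9 consecutive days from day 1 to groups of six mice at 20, 10, 5, 2.5, 1.25 and 0.625 mg/kg/day. Day of death recorded; % ILS calculated from treated vs control life spans; dose giving optimal % ILS reported.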

Mus musculus = test: Toxicity in mouse P388 cells allografted BDF/1 mouse consecutively administered on day 1 to day 9 post challenge measured on day 5; type: organism-based

| SMILES | IC50 (P388 [1]) [nM] | ILS (P388 [2]) [%] | LD10 (Mus musculus) [mg/kg/day] |
| --- | --- | --- | --- |
| COc1ccc2c(NCCCCCCNc3c4ccccc4nc4cc(OC)ccc34)c3ccccc3nc2c1 | 240 | 71 | 9.5 |
| c1ccc2c(NCCCCCCCNc3c4ccccc4nc4ccccc34)c3ccccc3nc2c1 | 320 | 67 | 12.5 |
| c1ccc2c(NCCCCCNc3c4ccccc4nc4ccccc34)c3ccccc3nc2c1 | – | 36 | 12.5 |
| c1ccc2c(NCCCCCCCCCCCCNc3c4ccccc4nc4ccccc34)c3ccccc3nc2c1 | 320 | 10 | 6.5 |
| CCc1cccc2c(NCCNc3c4ccccc4nc4c(CC)cccc34)c3ccccc3nc12 | – | 20 | 16 |
| CCc1cccc2c(NCCCCNc3c4ccccc4nc4c(CC)cccc34)c3ccccc3nc12 | – | 10 | 7.4 |
| Cl.Nc1ccc2c(NCCCCCCNc3c4ccccc4nc4cc(N)ccc34)c3ccccc3nc2c1 | 210 | 47 | > 20 |
| CCc1cccc2c(NCCCCCCNc3c4ccccc4nc4c(CC)cccc34)c3ccccc3nc12 | 230 | 43 | 16 |
| O=[N+]([O-])c1ccc2c(NCCCCCCNc3c4ccccc4nc4cc([N+](=O)[O-])ccc34)c3ccccc3nc2c1 | 480 | 37 | > 20 |
| COc1ccc2nc3ccccc3c(NCCCCCCNc3c4ccccc4nc4ccc(OC)cc34)c2c1 | 320 | 25 | 8.6 |
| CCCOc1ccc2c(NCCCCCCNc3c4ccccc4nc4cc(OCCC)ccc34)c3ccccc3nc2c1 | 320 | 37 | 6.8 |
| COc1cccc2c(NCCCCCCNc3c4ccccc4nc4c(OC)cccc34)c3ccccc3nc12 | 190 | 62 | 12.5 |
| CCCCOc1cccc2c(NCCCCCCNc3c4ccccc4nc4c(OCCCC)cccc34)c3ccccc3nc12 | 360 | 7 | 6.5 |
| CCc1cccc2c(NCCCCCCCCNc3c4ccccc4nc4c(CC)cccc34)c3ccccc3nc12 | 230 | 42 | 12 |
| COc1ccc2nc3ccccc3c(NCCCCCCCCNc3c4ccccc4nc4ccc(OC)cc34)c2c1 | 190 | 30 | 6 |
| COc1ccc2c(NCCCCCCCCNc3c4ccccc4nc4cc(OC)ccc34)c3ccccc3nc2c1 | – | 84 | 10.5 |
| COc1cccc2c(NCCCCCCCCNc3c4ccccc4nc4c(OC)cccc34)c3ccccc3nc12 | 290 | 89 | 13.5 |
| COc1ccc2c(NCCCCCCCCNc3c4ccc(OC)cc4nc4c(OC)cccc34)c3cccc(OC)c3nc2c1 | 420 | 66 | 13 |
| COc1ccc2c(NCCCCCCCCNc3c4ccc(OC)cc4nc4ccc(Cl)cc34)c3cc(Cl)ccc3nc2c1 | 160 | 18 | 7 |
| COc1ccc2c(NCCCCCCCCNc3c4ccc(Cl)cc4nc4cc(OC)ccc34)c3ccc(Cl)cc3nc2c1.Cl | – | 17 | > 20 |
| CCOc1cccc2c(NCCCCCCCCNc3c4ccccc4nc4c(OCC)cccc34)c3ccccc3nc12 | – | 76 | 13.5 |
| CCCOc1ccc2c(NCCCCCCCCNc3c4ccccc4nc4cc(OCCC)ccc34)c3ccccc3nc2c1 | 210 | 63 | 5.5 |
| Cl.Nc1ccc2c(NCCCCCCCCNc3c4ccccc4nc4cc(N)ccc34)c3ccccc3nc2c1 | – | 58 | > 20 |
| O=[N+]([O-])c1ccc2c(NCCCCCCCCNc3c4ccccc4nc4cc([N+](=O)[O-])ccc34)c3ccccc3nc2c1 | 330 | 45 | > 20 |
| COc1ccc2c(NCCCCCCCCNc3c4ccc(OC)cc4nc4cc([N+](=O)[O-])ccc34)c3ccc([N+](=O)[O-])cc3nc2c1 | – | 21 | > 20 |

| SMILES | IC50 (P388 [1]) [nM] | ILS (P388 [2]) [%] | LD10 (Mus musculus) [mg/kg/day] |
| --- | --- | --- | --- |
| Clc1ccc2c(NCCCCCCCCNc3c4ccccc4nc4cc(Cl)ccc34)c3ccccc3nc2c1 | 230 | 29 | > 20 |
| Brc1ccc2c(NCCCCCCCCNc3c4ccccc4nc4cc(Br)ccc34)c3ccccc3nc2c1 | 210 | 9 | > 20 |
| CSc1ccc2c(NCCCCCCCCNc3c4ccccc4nc4cc(SC)ccc34)c3ccccc3nc2c1.Cl | 370 | 27 | 8 |
| CSc1cccc2c(NCCCCCCCCNc3c4ccccc4nc4c(SC)cccc34)c3ccccc3nc12 | 860 | 13 | > 20 |
| CCCCOc1cccc2c(NCCCCCCCCNc3c4ccccc4nc4c(OCCCC)cccc34)c3ccccc3nc12 | 190 | 7 | 7.6 |
| CCc1cccc2c(NCCCCCCCCCCNc3c4ccccc4nc4c(CC)cccc34)c3ccccc3nc12 | 150 | 33 | 13 |
| c1ccc2c(NCCCCCCCCCCNc3c4ccccc4nc4ncccc34)c3cccnc3nc2c1 | – | 22 | – |
| c1ccc2c(NCCCCCCCCCCCCNc3c4ccccc4nc4ncccc34)c3cccnc3nc2c1 | – | 10 | – |
| COc1ccc2c(NCCNc3c4ccccc4nc4cc(OC)ccc34)c3ccccc3nc2c1.Cl | – | 0 | 7.2 |
| CCCCOc1cccc2c(NCCNc3c4ccccc4nc4c(OCCCC)cccc34)c3ccccc3nc12 | – | 9 | 12.5 |
| COc1ccc2c(NCCCCNc3c4ccccc4nc4cc(OC)ccc34)c3ccccc3nc2c1.Cl | – | 10 | > 20 |
| CCCOc1cccc2c(NCCCCNc3c4ccccc4nc4c(OCCC)cccc34)c3ccccc3nc12.Cl | – | 9 | 9.8 |
| Cl.Nc1ccc2nc3ccccc3c(NCCCCCCCCNc3c4ccccc4nc4ccc(N)cc34)c2c1 | – | 60 | > 20 |
| Cc1ccc2c(NCCCCCCCCNc3c4ccccc4nc4cc(C)ccc34)c3ccccc3nc2c1.Cl | – | 59 | 7.3 |
| Cc1ccc2c(NCCCCCCCCNc3c4ccccc4nc4c(C)c(C)ccc34)c3ccccc3nc2c1C.Cl | – | 60 | 8 |
| COc1ccc(C)c2c(NCCCCCCCCNc3c4ccccc4nc4c(OC)ccc(C)c34)c3ccccc3nc12.Cl | – | 20 | 12.5 |
| COc1cccc2c(NCCCCCCCCNc3c4ccc([N+](=O)[O-])cc4nc4c(OC)cccc34)c3ccc([N+](=O)[O-])cc3nc12.Cl | – | 86 | > 20 |
| COc1ccc2c(NCCCCCCCCCCNc3c4ccccc4nc4cc(OC)ccc34)c3ccccc3nc2c1.Cl | – | 55 | 8 |
| COc1ccc2nc3cc(Cl)ccc3c(NCCCCCCCCNc3c4ccc(Cl)cc4nc4ccc(OC)cc34)c2c1 | – | 9 | > 20 |
| c1ccc2c(NCCCCCCNc3c4ccccc4nc4ccccc34)c3ccccc3nc2c1 | 380 | 54 | 9 |
| c1ccc2c(NCCCCNc3c4ccccc4nc4ccccc34)c3ccccc3nc2c1 | 2710 | 13 | 11 |
| c1ccc2c(NCCCCCCCCCCNc3c4ccccc4nc4ccccc34)c3ccccc3nc2c1 | 380 | 33 | 7 |
| c1ccc2c(NCCCCCCCCNc3c4ccccc4nc4ccccc34)c3ccccc3nc2c1 | 320 | 60 | 13.5 |
| c1ccc2c(NCCNc3c4ccccc4nc4ccccc34)c3ccccc3nc2c1 | 1420 | 7 | 4.3 |
